{"source": "paper PMC10840928", "about": "(Chemistry (Weinheim an der Bergstrasse, Germany), 2023)", "key": {"[1]": {"target": "Aβ42 oligomers and fibrils (Homo sapiens, UniProt P05067)", "sequence (P05067 672-713 limits assumed)": "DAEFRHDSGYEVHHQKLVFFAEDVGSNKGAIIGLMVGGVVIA", "assay": "Fluorescence turn-on with Aβ42 fibrils and oligomers", "assay_type": "binding", "conditions": "5 μM compound, 25 μM Aβ42 species, PBS; for fluorescence turn-on effect with Aβ aggregates: excitation 470 nm; for maximum emission wavelength in the presence of Aβ aggregates: for DCM-OH-2-MT the LE peak"}, "[2]": {"assay": "Job's plot analysis of Cu", "assay_type": "physicochemical", "conditions": "PBS pH 7.4, total 30 μM", "how_it_was_run": "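Test compound and Cu(II) mixed in PBS pH 7.4, Cu from 0 to 100 mol %, combined concentration fixed at 30 μM. Equilibrated at least 5 min at room temperature. UV-vis spectra recorded, and stoichiometry read from the break point of the plot versus Cu mole fraction.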"}, "[3]": {"target": "Aβ aggregates in 5xFAD mouse brain sections (Homo sapiens, UniProt P05067)", "sequence (P05067 672-711 limits assumed)": "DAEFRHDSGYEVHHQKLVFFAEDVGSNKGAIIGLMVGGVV", "assay": "Histological staining of 5xFAD mouse brain sections, colocalization with ThS", "conditions": "9-month-old 5xFAD brain sections, 10 μM compound, 2.5 μM ThS"}, "[4]": {"assay": "pKa by UV-vis spectrophotometric titration", "assay_type": "physicochemical", "conditions": "pH 3-11, I = 0.1 M NaCl", "how_it_was_run": "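About 20 μM test compound in 0.1 M NaCl titrated with small aliquots of 0.2 M NaOH, from low to high pH (3–11). Run at room temperature under moist N2 flow until spectra stopped changing, giving about 30 UV-vis spectra per compound. Constants fitted with HypSpec. Largest pKa assigned to the phenol O-H.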"}, "[5]": {"assay": "Viscosity sensitivity measurement", "assay_type": "physicochemical", "conditions": "10 μM, ethylene glycol/glycerol mixtures", "how_it_was_run": "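Mixed until no layering, then fluorescence intensity recorded. log I plotted against log η and fitted by linear regression (log I = x log η + A). Slope x taken as sensitivity.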"}, "Aβ42 peptide": {"target": "Aβ42 peptide (Homo sapiens, UniProt P05067)", "sequence (P05067 672-713 limits assumed)": "as the sequence (P05067 672-713 limits assumed) above", "assay": "In vitro Aβ42 aggregation monitoring", "assay_type": "binding", "conditions": "25 μM peptide, 5 μM probe, 37 °C, 0-40 h"}, "[6]": {"test_system": "Aβ aggregates in 5xFAD mice", "assay": "Real-time in vivo NIR fluorescence imaging", "design": "species or system mouse", "conditions": "5 mg/kg"}, "[7]": {"test_system": "human neuroblastoma (SH-SY5Y) cells", "assay": "Alamar Blue cytotoxicity, SH-SY5Y cells", "assay_type": "cell-based", "conditions": "40 h treatment", "how_it_was_run": "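After seeding at 2.0 × 10⁴/well and 24 h growth, medium changed to MEM/F-12 (1:1)/N-2 for 1 h. Cells exposed 40 h to test compound at varying concentrations. Alamar Blue incubation 90 min at 37 °C, then fluorescence measured at 590 nm with 560 nm excitation.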"}, "[8]": {"test_system": "mouse neuroblastoma (N2A) cells", "assay": "Alamar Blue cytotoxicity, N2A cells", "assay_type": "cell-based", "conditions": "40 h treatment", "how_it_was_run": "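Cells seeded at 2.0 × 10⁴/well and grown 24 h. Medium switched to DMEM/N-2 for 1 h, then test compound added at a range of concentrations for 40 h. Alamar Blue added and incubated 90 min at 37 °C. Fluorescence read at 590 nm (excitation 560 nm).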"}}, "data": [{"smiles": "CN1CCN(C)CCN(Cc2cc(/C=C/C3=CC(=C(C#N)C#N)c4ccccc4O3)cc(CN3CCN(C)CCN(C)CC3)c2O)CC1", "note": "[DCM-OH-1-DT]", "values": [{"measurement": "fluorescence turn-on effect with Aβ aggregates", "setting": "[1]", "value": "fluorescence enhancement"}, {"measurement": "maximum emission wavelength in the presence of Aβ aggregates", "setting": "[1]", "value": "~ 650 nm"}, {"measurement": "stoichiometry of Cu(II)-ligand complexation in solution", "setting": "[2]", "value": "mixture of 1:1 and 2:1 ligand-to-Cu complexes"}]}, {"smiles": "CN1CCN(C)CCN(Cc2cc(/C=C/C3=CC(=C(C#N)C#N)c4ccccc4O3)ccc2O)CC1", "note": "[DCM-OH-1-MT]", "values": [{"measurement": "fluorescence turn-on effect with Aβ aggregates", "setting": "[1]", "value": "fluorescence enhancement"}, {"measurement": "maximum emission wavelength in the presence of Aβ aggregates", "setting": "[1]", "value": "~ 650 nm"}, {"measurement": "stoichiometry of Cu(II)-ligand complexation in solution", "setting": "[2]", "value": "mixture of 1:1 and 2:1 ligand-to-Cu complexes"}]}, {"smiles": "CN1CCN(C)CCN(Cc2cc(/C=C/C=C/C3=CC(=C(C#N)C#N)c4ccccc4O3)cc(CN3CCN(C)CCN(C)CC3)c2O)CC1", "note": "[DCM-OH-2-DT]", "values": [{"measurement": "labeling pattern of Aβ aggregates on brain sections", "setting": "[3]", "value": "bind to the peripheral region of the Aβ aggregates"}, {"measurement": "pKa of the phenol O-H (largest pKa value)", "setting": "[4]", "value": 9.35}, {"measurement": "maximum emission wavelength in the presence of Aβ aggregates", "setting": "[1]", "value": "about 730 nm"}, {"measurement": "viscosity sensitivity (x value)", "setting": "[5]", "value": "lowest viscosity sensitivity"}, {"measurement": "fluorescence response during Aβ42 aggregation", "setting": "Aβ42 peptide", "value": "more significant fluorescence increases at the early stage"}, {"measurement": "stoichiometry of Cu(II)-ligand complexation in solution", "setting": "[2]", "value": "only the 1:1 ligand-to-Cu complexes"}, {"measurement": "brain NIR fluorescence signal, AD mice vs WT mice", "setting": "[6]; 7-month-old 5xFAD vs WT, 5-, 15-, 30-min post injection", "value": "significantly higher fluorescence signal in AD mice"}, {"measurement": "time to maximum brain fluorescence signal after injection", "setting": "[6]; jugular vein injection, 7-month-old mice", "value": "about 15 min"}]}, {"smiles": "CN1CCN(C)CCN(Cc2cc(/C=C/C=C/C3=CC(=C(C#N)C#N)c4ccccc4O3)ccc2O)CC1", "note": "[DCM-OH-2-MT]", "values": [{"measurement": "labeling pattern of Aβ aggregates on brain sections", "setting": "[3]", "value": "bind to the peripheral region of the Aβ aggregates"}, {"measurement": "second emission peak (ESIPT emission) in the presence of Aβ aggregates", "setting": "[1]", "value": 730, "unit": "nm"}, {"measurement": "maximum emission wavelength in the presence of Aβ aggregates", "setting": "[1]", "value": 620, "unit": "nm"}]}, {"smiles": "N#CC(C#N)=C1C=C(/C=C/C=C/c2ccc(O)cc2)Oc2ccccc21", "note": "[DCM-OH-2]", "values": [{"measurement": "labeling pattern of Aβ aggregates on brain sections", "setting": "[3]", "value": "binding to the identical core regions of the Aβ aggregates"}, {"measurement": "pKa of the phenol O-H (largest pKa value)", "setting": "[4]", "value": 11.73}, {"measurement": "cytotoxicity", "setting": "[7]", "value": "slightly more toxic than the others"}, {"measurement": "fluorescence turn-on effect with Aβ aggregates", "setting": "[1]", "value": "significant fluorescence turn-on effect"}, {"measurement": "maximum emission wavelength in the presence of Aβ aggregates", "setting": "[1]", "value": 620, "unit": "nm"}, {"measurement": "fluorescence response during Aβ42 aggregation", "setting": "Aβ42 peptide", "value": "more significant fluorescence increases at the early stage"}, {"measurement": "cytotoxicity", "setting": "[8]", "value": "slightly more toxic than the others"}]}, {"smiles": "Cc1ccc2c(c1)sc(-c1ccc(N(C)C)cc1)[n+]2C", "note": "[ThT, Thioflavin T, reference compound]", "values": [{"measurement": "fluorescence response during Aβ42 aggregation", "setting": "Aβ42 peptide", "value": "minimal fluorescence enhancement from 0–10 h"}]}]}
